Source: article PMC4879609 (Molecular microbiology, 2016)
“And” between values parts separate entries of the source, which are not always exact repeats. Equal values may be shown once. Read-outs that look alike come from different tables or passages of the source.

Tests used:
[1] = molecular target: T1, LdIMPDH (Leishmania donovani, UniProt P21620); assay: Rate zonal centrifugation, quaternary structure of LdIMPDH; design: species or system L. donovani; details: saturating nucleotide, glycerol gradient
[2] = molecular target: T2, LmGMPR (Leishmania major, UniProt Q4QEB3); assay: Steady-state kinetic analysis of LmGMPR; type: biochemical, L. major; details: for Increase in NADPH Km value: saturating concentrations of GMP
T2 sequence (Q4QEB3 1-492): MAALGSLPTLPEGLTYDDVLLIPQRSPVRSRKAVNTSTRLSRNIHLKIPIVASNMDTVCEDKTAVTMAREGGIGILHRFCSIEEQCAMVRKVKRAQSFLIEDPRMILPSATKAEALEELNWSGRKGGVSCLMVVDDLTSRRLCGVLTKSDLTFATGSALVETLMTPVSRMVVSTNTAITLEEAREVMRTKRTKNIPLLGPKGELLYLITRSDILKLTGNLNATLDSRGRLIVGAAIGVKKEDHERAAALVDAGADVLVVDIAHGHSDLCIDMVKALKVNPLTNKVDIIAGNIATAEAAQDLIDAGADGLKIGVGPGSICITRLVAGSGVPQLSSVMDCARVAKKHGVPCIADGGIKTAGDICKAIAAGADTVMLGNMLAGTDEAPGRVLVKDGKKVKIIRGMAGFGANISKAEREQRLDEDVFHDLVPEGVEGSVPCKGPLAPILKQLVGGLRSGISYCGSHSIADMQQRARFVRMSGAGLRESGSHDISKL

[3] = molecular target: T2, LmGMPR; assay: Rate zonal centrifugation, quaternary structure of LmGMPR; design: species or system L. major; details: saturating (1.0 mM) nucleotide, 5–40% glycerol gradient
Summary of the method: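 Recombinant LmGMPR expressed in GMPR-deficient E. coli and purified by ammonium sulfate fractionation and Cibacron blue chromatography. Spun at 34,000 rpm for 16 h at 4 °C; 50 μg bovine hemoglobin as internal standard.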

[4] = molecular target: T2, LmGMPR; assay: Fluorescence titration of nucleotide binding to full length LmGMPR; design: species or system L. major
[5] = molecular target: LmGMPR CBS domain (His6-gmpr92-222) (Leishmania major, UniProt Q4QEB3); assay: Intrinsic fluorescence binding to LmGMPR CBS domain; design: species or system L. major
[6] = molecular target: T1, LdIMPDH; assay: biochemical; type: binding
[7] = molecular target: LdIMPDH CBS domain (His6-impdh112-223) (Leishmania donovani, UniProt P21620); assay: Intrinsic fluorescence binding to LdIMPDH CBS domain; design: species or system L. donovani
[8] = molecular target: T1, LdIMPDH; details: read-out: inhibition constant (Ki); ref Dobie et al., 2007; cited from earlier work
[9] = system: Leishmania; assay: Leishmania growth in media with defined purine source in presence of MPA; type: cell-based; details: media supplemented with either guanine or xanthine (Fig. S2)
[10] = molecular target: eukaryotic IMPDH enzymes, including human and Leishmania; details: literature values; cited from earlier work
[11] = molecular target: Leishmania major guanosine 5'-monophosphate reductase (Leishmania major); assay: rate zonal centrifugation on a glycerol gradient
[12] = molecular target: the molecule itself; assay: rate zonal centrifugation on a glycerol gradient
[13] = molecular target: the molecule itself; assay: rate zonal centrifugation on a glycerol gradient; remark: listed apart in the source
[14] = read-out: Kd1, 26 μM LmGMPR, no NADPH, fluorescence at 335 nm
[15] = 20 μM LdIMPDH, single phase binding isotherm

Nc1ncnc2c1ncn2[C@@H]1O[C@H](COP(=O)(O)O)[C@@H](O)[C@H]1O [AMP]
Quaternary structure of LdIMPDH [1]: tetrameric structure

Nc1ncnc2c1ncn2[C@@H]1O[C@H](COP(=O)(O)OP(=O)(O)OP(=O)(O)O)[C@@H](O)[C@H]1O [ATP]
Decrease in Vmax value ([2]; 1.0 mM ATP): ~ 4 fold | Increase in GMP Ks (Km) value ([2]; 1.0 mM ATP): 10 fold and ~ 10 fold | Increase in NADPH Km value [2]: ~ 2 fold | Quaternary structure of LmGMPR [3]: monomeric and dimeric forms | Kd [4, 14]: 87 ± 24 µM | Quaternary structure of LdIMPDH [1]: tetrameric structure | Binding saturation ([5]; up to 3.0 mM): saturation binding was not attained | Kd [6, 15]: 130 ± 11 µM | Kd ([7]; intrinsic fluorescence changes): 148 ± 19 µM

Nc1nc2c(ncn2[C@@H]2O[C@H](COP(=O)(O)O)[C@@H](O)[C@H]2O)c(=O)[nH]1 [GMP, guanosine 5′-monophosphate]
Quaternary structure of LmGMPR [3]: stabilized the formation of the LmGMPR tetramer | Kd [4]: 20 ± 2 µM | Quaternary structure of LdIMPDH [1]: tetrameric structure | Ki [8]: ~200 µM | Kd [5]: 333 ± 27 µM | Kd [6]: 66 ± 7 µM

Nc1nc2c(ncn2[C@@H]2O[C@H](COP(=O)(O)OP(=O)(O)OP(=O)(O)O)[C@@H](O)[C@H]2O)c(=O)[nH]1 [GTP]
Decrease in GMP Ks value ([2]; 10 μM GTP): ~ 3 fold | Increase in Vmax value ([2]; 10 μM GTP): ~ 8 fold | Increase in NADPH Km value [2]: ~ 2 fold | Utilization as substrate by LmGMPR ([2]; steady state kinetic analysis): not utilized as a substrate | Quaternary structure of LmGMPR [3]: stabilized the formation of the LmGMPR tetramer | Kd [4, 14]: 16 ± 1 µM | Kd ([5]; single phase binding isotherm, 35 μM His6-gmpr92-222): 188 ± 19 µM | Kd [6, 15]: 67 ± 5 µM

COc1c(C)c2c(c(O)c1C/C=C(\C)CCC(=O)O)C(=O)OC2 [MPA, mycophenolic acid]
Ki [2]: ~20 µM | Mode of inhibition of LmGMPR [2]: competitive inhibitor of NADPH | Effect on parasite growth [9]: refractory to MPA | Ki [10]: 0.004 to 0.02 µM

[Mg+2] [Mg^2+]
Effect on LmGMPR enzymatic activity ([2]; added to the reaction buffer): no significant affect on enzymatic activity

NC(=O)C1=CN([C@@H]2O[C@H](COP(=O)(O)OP(=O)(O)OC[C@H]3O[C@@H](n4cnc5c(N)ncnc54)[C@H](O)[C@@H]3O)[C@@H](O)[C@H]2O)C=CC1 [NADH]
Use as hydride donor for reductive deamination of GMP ([2]; NADH up to 5.0 mM): failed to induce the reductive deamination of GMP

NC(=O)C1=CN([C@@H]2O[C@H](COP(=O)(O)OP(=O)(O)OC[C@H]3O[C@@H](n4cnc5c(N)ncnc54)[C@H](OP(=O)(O)O)[C@@H]3O)[C@@H](O)[C@H]2O)C=CC1 [NADPH]
Kd ([4]; absence of GMP, shift of NADPH emission λmax, excitation 340 nm, equation 3): 27 ± 4 µM

O=c1[nH]cnc2nc[nH]c12 [hypoxanthine]
Binding to LdIMPDH ([6]; concentration of 2.0 mM): no significant binding | Binding to LdIMPDH CBS domain [7]: no saturable binding

Leishmania major guanosine 5'-monophosphate reductase (enzyme)
stoichiometry N [11]: 2

B1: Leishmania donovani inosine 5'-monophosphate dehydrogenase (enzyme, UniProt P21620 1-514, looked up)
chain: MATNNANYRIKTIKDGCTAEELFRGDGLTYNDFIILPGFIDFGAADVNISGQFTKRIRLHIPIVSSPMDTITENEMAKTMALMGGVGVLHNNCTVERQVEMVKSVKAYRNGFISKPKSVPPNTPISNIIRIKEEKGISGILVTENGDPHGKLLGIVCTKDIDYVKNKDTPVSAVMTRREKMTVERAPIQLEEAMDVLNRSRYGYLPIVNENDEVVNLCSRRDAVRARDYPHSTLDKSGRLICAAATSTRPEDKRRVAALADVGVDVLVLDSSQGNTIYQIAFIKWVKSTYPHLEVVAGNVVTQDQAKNLIDAGADGIRIGMGSGSICITQEVLACGRPQGTAVYKVAQYCASRGVPCTADGGLRQVGDICKALAIGANCAMLGGMLSGTTETPGEYFFKGGVRLKVYRGMGSLEAMSQGKESGKRYLSENEAVQVAQGVSGNVVDKGSAAKLIAYVSKGLQQSAQDIGEISFDAIREKMYAGQVLFSRRSPTAQGEGGVHSLHSYEKKLFAAKM
stoichiometry N [12]: 4 | stoichiometry N [13]: 2
